Data set [1] has as its system Influenza A virus. Description: Antiviral activity against Influenza A virus (A/WSN/1933(H1N1)) infected in MDCK cells assessed as reduction in virus-induced cytopathic effect at 100 uM measured after 40 hrs incubation by inverted microscpic imaging analysis. The class given is functional, organism-based. In short, it runs like this:
(§1)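 MDCK cells infected with influenza A/WSN/33 (H1N1), with compounds at 100 μM. Viral CPE judged by direct microscopic observation. DMSO served as the negative control and oseltamivir phosphate as the positive control. Triplicate experiments, with standard deviations.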
In general terms: Cytopathic effects are the visible damage that an infection or toxin causes in cultured cells.

Data set [2] relates to Influenza A virus. Description: Antiviral activity against Influenza A virus (A/WSN/1933(H1N1)) infected in MDCK cells assessed as s reduction in virus-induced cytopathic effect after 40 hrs incubation by CellTiter-Glo assay. The class given is functional, organism-based. An outline of the steps:
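CPE-based dose–response in MDCK cells infected with A/WSN/33 (H1N1), using the CellTiter-Glo viability read-out. Medium with 1% DMSO was the negative control and oseltamivir phosphate the positive control. IC50 is the concentration giving 50% inhibition of virus-induced CPE. Means of duplicate samples from three independent experiments.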

Data set [3] in a line: Cytotoxicity against MDCK cells assessed as reduction in cell viability by CellTiter-Glo assay. The class given is cell-based, Canis lupus familiaris. The conditions noted are these: dog. In short, it runs like this: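 Viability of normal, uninfected MDCK cells measured by CellTiter-Glo. Medium containing 1% DMSO was the negative control. CC50 is the concentration that reduces viability by 50%.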
For orientation: In ATP-based viability assays light output follows the ATP content of the culture.

Data set [4] in a line: Selectivity ratio of CC50 for MDCK cells to IC50 for Influenza A virus A/WSN/33(H1N1) infected in MDCK cells. The class given is toxicity, cell-based. Particulars: dog, read-out: Ratio CC50/IC50. In short, it runs like this: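 Selectivity index calculated as CC50 (uninfected MDCK cells, CellTiter-Glo) divided by IC50 (inhibition of A/WSN/33 H1N1-induced CPE in MDCK cells).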

Data set [5] addresses Hemagglutinin (Influenza A virus (A/Puerto Rico/8/1934(H1N1))) (UniProt P03452). Description: Inhibition of hemagglutinin in compound-pretreated Influenza A virus (A/WSN/1933(H1N1)) infected in chicken RBC assessed as reduction in virus-induced agglutination measured after 25 mins. The class given is cell-based. The conditions noted are these: Erythrocyte. An outline of the steps: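 Hemagglutination inhibition: virus pretreated with compound, then chicken erythrocytes added and incubated a further 25 min at room temperature. Anti-HA antibody served as the positive control.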

For data set [6], the system named is Influenza A virus. The experiment in a line: Antiviral activity against Influenza A virus (A/WSN/1933(H1N1)) infected in MDCK cells assessed as inhibition of virus-induced cytopathic effect at 100 uM measured after 40 hrs incubation by inverted microscpic imaging analysis. The class given is functional. An outline of the steps: as §1
For data set [7], the system named is Influenza A virus. The experiment in a line: Antiviral activity against Influenza A virus (A/Hong Kong/4801/2014 (H3N2)) infected in cells assessed as reduction in infected cells. The class given is functional, organism-based.
A further data set concerns Influenza B virus. Description: Antiviral activity against Influenza B virus (B/Sichuan/531/2018(Victoria)) infected in cells assessed as reduction in infected cells. The class given is functional, organism-based.
Data set [8] in a line: Selectivity index, ratio of CC50 for MDCK cells to IC50 for antiviral activity against Influenza A virus (A/Hong Kong/4801/2014 (H3N2)). The class given is toxicity. The conditions noted are these: dog, read-out: Ratio CC50/IC50.
The nature of data set [9]: Selectivity index, ratio of CC50 for MDCK cells to IC50 for antiviral activity against Influenza A virus (B/Sichuan/531/2018(Victoria)). The class given is toxicity. Particulars: dog, read-out: Ratio CC50/IC50.
Data set [10] has as its system Influenza A virus. Description: Antiviral activity against Influenza A virus (A/WSN/1933(H1N1)) infected in MDCK cells assessed as suppression of M2 protein expression at early stage of infection measured after 2 hrs post infection by Western blot analysis. The class given is functional. An outline of the steps: (§2)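 Time-of-addition study in MDCK cells infected with A/WSN/33 (H1N1). Compound was present during one of five windows: 0–10, 0–2, 2–5, 5–8 or 8–10 h, corresponding to entry (0–2 h), replication/translation (2–8 h) and release (8–10 h). M2 and NP protein levels were compared with a DMSO control.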
On the technique in general: Immunoblotting shows a protein as a band on a membrane.

Data set [11] deals with Influenza A virus. Description: Antiviral activity against Influenza A virus (A/WSN/1933(H1N1)) infected in MDCK cells assessed as suppression of NP protein expression measured after 2 hrs post infection by Western blot analysis. The class given is functional. An outline of the steps: as §2
For data set [12], the target named is Hemagglutinin (Influenza A virus (A/Puerto Rico/8/1934(H1N1)), UniProt P03452). The experiment in a line: Binding affinity to CM5 chip immobilized Influenza A virus (A/Michigan/45/2015) (H1N1)) hemagglutin assessed as dissociation constant by surface plasmon resonance assay.
Hemagglutinin (Influenza A virus (A/Puerto Rico/8/1934(H1N1)), UniProt P03452), sequence (P03452 whole entry): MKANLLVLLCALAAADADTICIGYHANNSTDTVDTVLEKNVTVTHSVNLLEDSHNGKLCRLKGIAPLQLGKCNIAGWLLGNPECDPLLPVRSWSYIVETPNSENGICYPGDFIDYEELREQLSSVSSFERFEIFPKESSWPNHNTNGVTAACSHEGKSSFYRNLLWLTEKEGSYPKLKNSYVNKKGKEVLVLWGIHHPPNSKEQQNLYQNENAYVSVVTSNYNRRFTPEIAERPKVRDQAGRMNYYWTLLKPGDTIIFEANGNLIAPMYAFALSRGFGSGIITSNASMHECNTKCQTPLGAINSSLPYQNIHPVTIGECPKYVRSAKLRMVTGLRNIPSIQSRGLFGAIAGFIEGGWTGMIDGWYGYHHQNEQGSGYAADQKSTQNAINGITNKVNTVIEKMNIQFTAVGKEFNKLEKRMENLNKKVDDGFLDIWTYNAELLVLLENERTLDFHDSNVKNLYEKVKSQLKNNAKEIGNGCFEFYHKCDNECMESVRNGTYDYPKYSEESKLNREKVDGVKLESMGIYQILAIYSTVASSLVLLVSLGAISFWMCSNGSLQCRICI
The next data set addresses Hemagglutinin (Influenza A virus, UniProt B4URE7). Description: Inhibition of CM5 chip immobilized Influenza A virus (A/Viet Nam/1203/2004(H5N1)) HA by SPR method.

Active and inactive are the calls of the source. The rule behind the calls is not given here. Numbered stars: 1 amine (or outer) side, 2 acyl side, 3 side chain; on linkers, the order of the positions; unused ones are H or OH. Bridge positions count the residues as written; N and C are the ends. Square brackets hold non-standard residues; d marks the D form. Peptide text beside a SMILES is read from it. I, II: the chains in the order shown. X1 = O=C(O)C1(OCCCCC(=O)[*:2])C[C@H](O)[C@@H](N[*:1])[C@H]([C@H](O)[C@H](O)CO)O1; X2 = O=C(NCCCCCCN[*:1])c1cc(C(=O)NCCCCCCN[*:2])cc(C(=O)NCCCCCCN[*:3])c1

Here are results for 3 molecules from ChEMBL document CHEMBL4842395, “Design and Synthesis of Oleanolic Acid Trimers to Enhance Inhibition of Influenza Virus Entry” (ACS Med Chem Lett, 2021).

Hemagglutinin, sequence (B4URE7 whole entry): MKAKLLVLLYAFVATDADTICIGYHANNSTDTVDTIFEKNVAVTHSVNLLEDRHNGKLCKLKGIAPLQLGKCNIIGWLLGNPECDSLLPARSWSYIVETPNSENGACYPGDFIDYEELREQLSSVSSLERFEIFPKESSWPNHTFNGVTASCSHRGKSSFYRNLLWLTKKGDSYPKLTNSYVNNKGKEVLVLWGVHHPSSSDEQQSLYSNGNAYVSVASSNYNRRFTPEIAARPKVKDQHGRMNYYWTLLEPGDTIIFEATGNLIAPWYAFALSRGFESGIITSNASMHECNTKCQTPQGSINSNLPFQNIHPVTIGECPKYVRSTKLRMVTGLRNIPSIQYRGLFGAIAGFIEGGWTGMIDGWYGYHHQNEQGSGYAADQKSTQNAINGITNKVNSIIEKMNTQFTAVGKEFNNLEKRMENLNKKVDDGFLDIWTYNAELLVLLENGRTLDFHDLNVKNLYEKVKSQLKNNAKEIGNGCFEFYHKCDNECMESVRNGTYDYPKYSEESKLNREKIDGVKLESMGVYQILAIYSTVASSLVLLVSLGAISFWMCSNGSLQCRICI
Hemagglutinin (Influenza A virus (A/Puerto Rico/8/1934(H1N1))), sequence (P03452 whole entry): as the sequence (P03452 whole entry) above

In general, IC50 refers to the midpoint of a concentration-inhibition curve. By CC50 is commonly meant the concentration giving 50% cytotoxicity. As usually defined, the inhibition is the drop in the measured response relative to a control, in per cent. Turning to `CC1(C)CC[C@]2(C(=O)NCCCc3cn(CC(CO)(Cn4cc(CCCNC(=O)[C@]56CCC(C)(C)C[C@H]5C5=CC[C@@H]7[C@@]8(C)CC[C@H](O)C(C)(C)[C@@H]8CC[C@@]7(C)[C@]5(C)CC6)nn4)Cn4cc(CCCNC(=O)[C@]56CCC(C)(C)C[C@H]5C5=CC[C@@H]7[C@@]8(C)CC[C@H](O)C(C)(C)[C@@H]8CC[C@@]7(C)[C@]5(C)CC6)nn4)nn3)CC[C@]3(C)C(=CC[C@@H]4[C@@]5(C)CC[C@H](O)C(C)(C)[C@@H]5CC[C@]43C)[C@@H]2C1`, the result with Influenza A virus [1] was Active. Further, the results for the IC50 in the data set on Influenza A virus [2], in the data set on Influenza A virus [7] and with Influenza B virus were 310 nM, 1710 nM and 37600 nM, respectively. For the same molecule, the CC50 in data set [3] was over 100000 nM. Further, the results for the selectivity ratio in data set [4], in data set [8] and in data set [9] were over 323, over 58.5 and over 2.66, respectively. Also, in data set [5], the inhibition result is “Active”. Also, the inhibition at 100 µM in the data set on Influenza A virus [6] was over 80%.

A word on the Kd: it is the equilibrium constant for the complex coming apart. `CC1(C)CC[C@]2(C(=O)NCCCCc3cn(Cc4cc(Cn5cc(CCCCNC(=O)[C@]67CCC(C)(C)C[C@H]6C6=CC[C@@H]8[C@@]9(C)CC[C@H](O)C(C)(C)[C@@H]9CC[C@@]8(C)[C@]6(C)CC7)nn5)cc(Cn5cc(CCCCNC(=O)[C@]67CCC(C)(C)C[C@H]6C6=CC[C@@H]8[C@@]9(C)CC[C@H](O)C(C)(C)[C@@H]9CC[C@@]8(C)[C@]6(C)CC7)nn5)c4)nn3)CC[C@]3(C)C(=CC[C@@H]4[C@@]5(C)CC[C@H](O)C(C)(C)[C@@H]5CC[C@]43C)[C@@H]2C1`: the half-maximal inhibitory concentration (IC50) with Influenza A virus [2] is 230 nM; with Influenza A virus [7], 4580 nM; in the data set with Influenza B virus, 1870 nM. Moreover, the CC50 in data set [3] is over 100000 nM. The selectivity ratio is over 435 in data set [4], over 21.8 in [8] and over 53.5 in [9]. For the same molecule, the “inhibition (INH)” value in the data set with Influenza A virus [10] and in the data set with Influenza A virus [11] was over 90% throughout. Moreover, in the data set on Influenza A virus [6], the inhibition at 100 µM was over 80%. Further, the Kd in data set [12] came out at 2630 nM.

On Hemagglutinin, `CC(=O)N[C@H]1[C@H]([C@H](O)[C@H](O)CO)OC(OCCCCC(=O)NCC(=O)N[C@@H](CO)C(=O)NCC(=O)N[C@@H](CO)C(=O)N[C@@H](C)C(=O)N[C@@H](CO)C(=O)NCC(=O)N[C@@H](CO)C(=O)NCC(=O)NCCCCCCNC(=O)c2cc(C(=O)NCCCCCCNC(=O)CNC(=O)[C@H](CO)NC(=O)CNC(=O)[C@H](CO)NC(=O)[C@H](C)NC(=O)[C@H](CO)NC(=O)CNC(=O)[C@H](CO)NC(=O)CNC(=O)CCCCOC3(C(=O)O)C[C@H](O)[C@@H](NC(C)=O)[C@H]([C@H](O)[C@H](O)CO)O3)cc(C(=O)NCCCCCCNC(=O)CNC(=O)[C@H](CO)NC(=O)CNC(=O)[C@H](CO)NC(=O)[C@H](C)NC(=O)[C@H](CO)NC(=O)CNC(=O)[C@H](CO)NC(=O)CNC(=O)CCCCOC3(C(=O)O)C[C@H](O)[C@@H](NC(C)=O)[C@H]([C@H](O)[C@H](O)CO)O3)c2)(C(=O)O)C[C@@H]1O` (some centres not stated) (I: Ac-[X1]GSGSASGSG / II: Ac-[X1]GSGSASGSG / III: Ac-[X1]GSGSASGSG; linker I:C-II:C-III:C via X2) gave a Kd of 446 nM.
